Measured values gathered from unrelated publications.
Lines come from different studies, so protocols differ.
Observed: microbial growth

The MIC of `O=C(Nc1ncc([N+](=O)[O-])s1)c1ccncc1F` is reported as 3.7 µM (Helicobacter pylori; broth dilution; 26695; 27 h).
For `CC1(C)S[C@@H]2[C@H](NC(=O)[C@H](N)c3ccccc3)C(=O)N2[C@H]1C(=O)O`, the MIC was 2 µg/mL (Salmonella enterica; F98, TYPHIMURIUM; 20 h, pH 7).
The MIC of `O=C(O)CN1C(=O)/C(=C/c2ccc(-c3ccc(N(c4ccccc4)c4ccccc4)cc3)cc2)SC1=S` is reported as 7.8 µg/mL (Bacillus cereus; broth dilution; ATCC10876).
For `C[C@@H](O)[C@H]1C(=O)N2C(C(=O)O)=C(S[C@@H]3CN[C@H](C(=O)N(C)C)C3)[C@H](C)[C@H]12`, the MIC was at most 0.5 µg/mL (Salmonella enterica; broth dilution; TYPHIMURIUM; clinical isolate).
With `O=C1NC(=S)S/C1=C\c1c2ccccc2c(-c2ccc(N(c3ccccc3)c3ccccc3)cc2)c2ccccc12` the MIC was over 1000 µg/mL (Bacillus cereus; broth dilution; ATCC10876).
The MIC of `Cc1cc(NS(=O)(=O)c2ccc(N)cc2)no1` is reported as 1020 µg/mL (Salmonella enterica; TYPHIMURIUM; 20 h, pH 5.5).
`O=C1NC(=S)S/C1=C\c1ccc(-c2ccc(N(c3ccccc3)c3ccccc3)cc2)c2ccccc12` has an MIC of 1000 µg/mL (Bacillus cereus; broth dilution; ATCC10876).
`CO/N=C(\C(=O)N[C@@H]1C(=O)N2C(C(=O)O)=C(CSc3nc(=O)c(=O)[nH]n3C)CS[C@H]12)c1csc(N)n1` has an MIC of 0.25 µg/mL (Salmonella enterica; F98, TYPHIMURIUM; 20 h, pH 5.5).
The MIC of `O=C(O)CN1C(=O)/C(=C/c2ccc(-c3ccc(N(c4ccccc4)c4ccccc4)cc3)c3ccccc23)SC1=S` is reported as 1000 µg/mL (Bacillus cereus; broth dilution; ATCC10876).
For `Oc1ccc(-c2nc(-c3ccc(Oc4ccccc4)cc3)no2)cc1`, the MIC was 2 µg/mL (Bacillus cereus; broth dilution; ATCC13061).
The MIC of `O=C(Nc1ncc([N+](=O)[O-])s1)C1CCCCC1` is reported as 1.2 µM (Helicobacter pylori; broth dilution; 26695; 27 h).
`O=c1cc(-c2ccc(O)c(O)c2)oc2cc(O)cc(O)c12` has an MIC of 3.9 µg/mL (Helicobacter pylori; broth dilution).
For `O=C(Nc1ncc([N+](=O)[O-])s1)c1cccnc1`, the MIC was 4 µM (Helicobacter pylori; broth dilution; 26695; 27 h).
`CCN1CCN(c2cc3c(cc2F)c(=O)c(C(=O)O)cn3C2CC2)CC1` has an MIC of 0.0625 µg/mL (Salmonella enterica; ENTERITIDIS; 20 h, pH 7.2).
